According to ChEMBL document CHEMBL1177643, “Synthesis, DNA-binding ability and anticancer activity of benzothiazole/benzoxazole-pyrrolo[2,1-c][1,4]benzodiazepine conjugates” (Bioorg Med Chem, 2010):
Values joined by “and” are separate entries in the source; they are usually repeats but may differ in a detail not shown here. Equal values may be shown once.

What was measured:
HT-29 [1] = test: Antitumor activity against human HT-29 cells xenografted in SCID mouse assessed as reduction tumor volume at 30 mg/kg, ip measured on day 14; assay type: functional; conditions: route intraperitoneal
Outline: (§1)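 HT29 xenografts in scid mice; dosing ip on days 1, 5 and 9 (q4d), 5 or 10 mg/kg per dose (total 15 or 30 mg/kg); vehicle control group. Tumour volume, body weight and toxicity followed for 35 days. Relative tumour volume = volume on given day / volume on day 1; T/C = mean RTV treated / mean RTV control.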

SF-268 = test: Growth inhibition of human SF268 cells after 48 hrs by sulforhodamine B assay; assay type: functional; conditions: SF-268, 48 h
Outline: (§2)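 Panel of 60 human cancer cell lines; for each compound, dose–response curves per cell line measured at a minimum of five concentrations at 10-fold dilutions. Cells exposed continuously to drug for 48 h, and growth was read out by sulforhodamine B staining.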

A-375 [2] = test: Cell cycle arrest in human A375 cells assessed as accumulation at G2/M phase at 1 uM after 24 hrs using propidium iodide staining by flow cytometry; assay type: functional
Outline: (§3)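 A375 cells (5×10^5) grown 24 h, then exposed to compound 24 h (DMSO control). Trypsin–EDTA harvest, fixed in ice-cold 70% ethanol at 4 °C 30 min, RNase A 37 °C 30 min, propidium iodide staining. DNA content measured by flow cytometry on 20,000 events, gated as sub-G1/G0, G1, S and G2/M.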

A-375 [3] = test: Cell cycle arrest in human A375 cells assessed as accumulation at G0 phase at 0.5 uM after 24 hrs using propidium iodide staining by flow cytometry; assay type: functional; outline: as §3
HT-29 [4] = test: Antitumor activity against human HT-29 cells xenografted in SCID mouse assessed as reduction tumor volume at 30 mg/kg, ip measured on day 28; assay type: functional; conditions: route intraperitoneal; outline: as §1
A-375 [5] = test: Cell cycle arrest in human A375 cells assessed as accumulation at G1 phase at 0.5 uM after 24 hrs using propidium iodide staining by flow cytometry; assay type: functional; outline: as §3
HT-29 [6] = test: Antitumor activity against human HT-29 cells xenografted in SCID mouse assessed as reduction tumor volume at 15 mg/kg, ip measured on day 28; assay type: functional; conditions: route intraperitoneal; outline: as §1
HT-29 [7] = test: Antitumor activity against human HT-29 cells xenografted in SCID mouse assessed as reduction tumor volume at 15 mg/kg, ip measured on day 25; assay type: functional; conditions: route intraperitoneal; outline: as §1
HT-29 [8] = test: Antitumor activity against human HT-29 cells xenografted in SCID mouse assessed as reduction tumor volume at 15 mg/kg, ip measured on day 14; assay type: functional; conditions: route intraperitoneal; outline: as §1
HT-29 [9] = test: Antitumor activity against human HT-29 cells xenografted in SCID mouse assessed as reduction tumor volume at 30 mg/kg, ip measured on day 21; assay type: functional; conditions: route intraperitoneal; outline: as §1
HT-29 [10] = test: Antitumor activity against human HT-29 cells xenografted in SCID mouse assessed as reduction tumor volume at 30 mg/kg, ip measured on day 17; assay type: functional; conditions: route intraperitoneal; outline: as §1
HT-29 [11] = test: Antitumor activity against human HT-29 cells xenografted in SCID mouse assessed as reduction tumor volume at 15 mg/kg, ip measured on day 32; assay type: functional; conditions: route intraperitoneal; outline: as §1
OVCAR-4 = test: Growth inhibition of human OVCAR4 cells after 48 hrs by sulforhodamine B assay; assay type: functional; conditions: OVCAR-4, 48 h; outline: as §2
Calf thymus DNA = test: Binding affinity to calf thymus duplex-form DNA assessed as cleavage of pBR322 after 16 hrs by restriction endonuclease digestion assay in presence of BamHI; assay type: nucleic-acid assay; conditions: Bos taurus
Outline: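 pBR322 DNA (500 ng) preincubated with compound (5–30 μM) 16 h at 37 °C, then digested with BamHI (20 U) 1 h at 37 °C. Products run on 1% agarose in Tris–acetate EDTA, 80 V, 2 h. Read-out was ethidium bromide staining under UV, with an undigested and a fully digested control.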

LOX IMVI = test: Growth inhibition of human LOXIMVI cells after 48 hrs by sulforhodamine B assay; assay type: functional; outline: as §2
Mus musculus = test: Toxicity in SCID mouse assessed as mortality at 50 mg/kg, ip; assay type: organism-based; design: dose 50 mg/kg, route intraperitoneal; conditions: in vivo
A-375 [12] = test: Cell cycle arrest in human A375 cells assessed as accumulation at G0/G1 phase at 2 uM after 24 hrs using propidium iodide staining by flow cytometry; assay type: functional; outline: as §3
HT-29 [13] = test: Antitumor activity against human HT-29 cells xenografted in SCID mouse assessed as reduction tumor volume at 15 mg/kg, ip measured on day 9; assay type: functional; conditions: route intraperitoneal; outline: as §1
NCI-H23 = test: Growth inhibition of human NCI-H23 cells after 48 hrs by sulforhodamine B assay; assay type: functional; conditions: NCI-H23, 48 h; outline: as §2
SK-MEL-5 = test: Growth inhibition of human SK-MEL-5 cells after 48 hrs by sulforhodamine B assay; assay type: functional; conditions: SK-MEL-5, 48 h; outline: as §2
KM12 = test: Growth inhibition of human KM12 cells after 48 hrs by sulforhodamine B assay; assay type: functional; conditions: KM12, 48 h; outline: as §2
NCI-H522 = test: Growth inhibition of human NCI-H522 cells after 48 hrs by sulforhodamine B assay; assay type: functional; conditions: NCI-H522, 48 h; outline: as §2
PC-3 = test: Growth inhibition of human PC3 cells after 48 hrs by sulforhodamine B assay; assay type: functional; conditions: PC-3, 48 h; outline: as §2
A498 = test: Growth inhibition of human A498 cells after 48 hrs by sulforhodamine B assay; assay type: functional; conditions: A498, 48 h
Outline: (§4)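 Dose–response in each cell line over at least five concentrations at 10-fold dilutions, with 48 h continuous exposure and sulforhodamine B read-out.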

NCI-H226 = test: Growth inhibition of human NCI-H226 cells after 48 hrs by sulforhodamine B assay; assay type: functional; conditions: NCI-H226, 48 h; outline: as §2
UACC-62 = test: Growth inhibition of human UACC62 cells after 48 hrs by sulforhodamine B assay; assay type: functional; conditions: UACC-62, 48 h; outline: as §2
SN12C = test: Growth inhibition of human SN12C cells after 48 hrs by sulforhodamine B assay; assay type: functional; outline: as §2
MOLT-4 = test: Growth inhibition of human MOLT4 cells after 48 hrs by sulforhodamine B assay; assay type: functional; conditions: MOLT-4, 48 h; outline: as §2
DU-145 = test: Growth inhibition of human DU145 cells after 48 hrs by sulforhodamine B assay; assay type: functional; conditions: DU-145, 48 h; outline: as §4
A-375 [14] = test: Cell cycle arrest in human A375 cells assessed as accumulation at G1 phase at 2 uM after 24 hrs using propidium iodide staining by flow cytometry; assay type: functional; outline: as §3
OVCAR-8 = test: Growth inhibition of human OVCAR8 cells after 48 hrs by sulforhodamine B assay; assay type: functional; conditions: OVCAR-8, 48 h; outline: as §2
SR = test: Growth inhibition of human SR cells after 48 hrs by sulforhodamine B assay; assay type: functional; outline: as §2
HL-60 = test: Growth inhibition of human HL-60(TB) cells after 48 hrs by sulforhodamine B assay; assay type: functional; conditions: HL-60, 48 h; outline: as §2
A-375 [15] = test: Cell cycle arrest in human A375 cells assessed as accumulation at G1 phase at 1 uM after 24 hrs using propidium iodide staining by flow cytometry; assay type: functional; outline: as §3
HT-29 [16] = test: Antitumor activity against human HT-29 cells xenografted in SCID mouse assessed as reduction tumor volume at 30 mg/kg, ip measured on day 1; assay type: functional; conditions: route intraperitoneal; outline: as §1
786-0 = test: Growth inhibition of human 786-0 cells after 48 hrs by sulforhodamine B assay; assay type: functional; conditions: 786-0, 48 h; outline: as §4

Row | Structure (SMILES) | GI50 (SF-268) [nM] | GI50 (OVCAR-4) [nM] | Activity (Calf thymus DNA) | GI50 (LOX IMVI) [nM] | Activity (A-375 [12]) [%] | GI50 (NCI-H23) [nM] | GI50 (SK-MEL-5) [nM] | GI50 (KM12) [nM] | GI50 (NCI-H522) [nM] | GI50 (PC-3) [nM] | GI50 (A498) [nM] | GI50 (NCI-H226) [nM] | GI50 (UACC-62) [nM] | GI50 (SN12C) [nM] | GI50 (MOLT-4) [nM] | Activity (A-375 [14]) [%] | GI50 (OVCAR-8) [nM] | GI50 (SR) [nM] | GI50 (HL-60) [nM] | GI50 (786-0) [nM] | also measured
1 | COc1cc(-c2nc3ccccc3s2)ccc1OCCCCCOc1cc2c(cc1OC)C(=O)N1CCC[C@H]1C=N2 | 347 | 288 | Dose-dependent effect | 18.2 | 93.79 | 61.7 | 24.6 | 166 | 41.7 | 41.7 | 174 | 214 | 81.3 | 200 | 43.6 | 67.04 | 141 | 17.4 | 33.1 | 27.5 | T/C (HT-29 [1]): 0.66%; Activity (A-375 [2]): 20.32%; Activity (A-375 [3]): 2.13%; T/C (HT-29 [4]): 0.75%; Activity (A-375 [5]): 64.95%; T/C (HT-29 [6]): 0.73% and 0.18%; T/C (HT-29 [7]): 0.72% and 0.2%; T/C (HT-29 [8]): 0.58% and 0.3%; T/C (HT-29 [9]): 0.58%; T/C (HT-29 [10]): 0.81%; T/C (HT-29 [11]): 0.76% and 0.16%; Activity (Mus musculus): Non-toxic; T/C (HT-29 [13]): 0.49%; GI50 (DU-145): 33.9 nM; Activity (A-375 [15]): 61.56%; T/C (HT-29 [16]): 1%
2 | COc1cc(-c2nc3ccccc3s2)ccc1OCCCCOc1cc2c(cc1OC)C(=O)N1CCC[C@H]1C=N2 | 1230 | 1620 | Dose-dependent effect | 724 | 90.55 | 1480 | 407 | 1020 | 550 | 407 | 1620 | 2400 | 1120 | 955 | 676 | 69.69 | 1780 | 295 | 513 | 891 | GI50 (DU-145): 302 nM
3 | COc1cc2c(cc1OCCCCC(=O)Nc1ccc(-c3nc4ccccc4s3)cc1)N=C[C@@H]1CCCN1C2=O | 2040 | 2820 |  | 1550 | 88.44 |  | 1780 | 2950 | 977 | 2040 | 1860 | 2880 | 1740 | 2820 | 1620 | 73.34 | 1550 | 550 | 1780 | 1550 | 
